In ChEMBL document CHEMBL1154511, “Synthesis and biological evaluation of amide derivatives of diflunisal as potential anti-inflammatory agents” (2009):

How the values were obtained:
Assay type in all cases: functional
Mus musculus [1] = assay: Analgesic activity in Kunming mouse assessed as inhibition of acetic acid-induced writhing response at 40 mg/kg, po
Method in brief: (§1)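 Male and female Kunming mice (20–26 g) given the test substance by the oral route at 40 mg/kg. Percent inhibition was scored in the xylene-induced ear edema model (anti-inflammatory) or the acetic acid-induced writhing model (analgesic).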

Mus musculus [2] = assay: Antiinflammatory activity in mouse assessed as inhibition of xylene-induced ear edema at 40 mg/kg, po; method in brief: as §1
Rattus norvegicus = assay: Antiinflammatory activity in rat assessed as inhibition of carrageenan-induced paw edema
Mus musculus [3] = assay: Antiinflammatory activity in orally dosed mouse assessed as inhibition of xylene-induced ear edema; settings: po
Method in brief: (§2)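 Male and female Kunming mice (20–26 g) dosed orally. ED50 was determined in the xylene-induced ear edema model (anti-inflammatory) or the acetic acid-induced writhing model (analgesic).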

Mus musculus [4] = assay: Analgesic activity in orally dosed Kunming mouse assessed as inhibition of acetic acid-induced writhing response; settings: po; method in brief: as §2

SMILES | inhibition in vivo at 40 mg/kg (Mus musculus [1]) [%] | inhibition in vivo at 40 mg/kg (Mus musculus [2]) [%] | ED50 (Rattus norvegicus) [mg/kg] | ED50 (Mus musculus [3]) [mg/kg] | ED50 (Mus musculus [4]) [mg/kg]
CC(=O)Oc1ccc(-c2ccc(F)cc2F)cc1C(=O)Nc1ccc(Cl)cc1 | 29.9 | 0 | – | – | –
CC(=O)Oc1ccc(-c2ccc(F)cc2F)cc1C(=O)Nc1ccccc1C | 12.3 | 19.6 | – | – | –
O=C(O)c1cc(-c2ccc(F)cc2F)ccc1O [DIFLUNISAL] | 8.33 | 39.9 | 59.6 | – | –
CC(=O)Oc1ccc(-c2ccc(F)cc2F)cc1C(=O)Nc1cc(C)ccc1C | 13.2 | 22 | – | – | –
CN1CCN(C(=O)c2cc(-c3ccc(F)cc3F)ccc2OC(=O)c2ccccc2)CC1 | 88.3 | 27.5 | – | – | –
CC(=O)Oc1ccc(-c2ccc(F)cc2F)cc1C(=O)Nc1ccccc1 | 8.9 | 23.2 | – | – | –
CNC(=O)c1cc(-c2ccc(F)cc2F)ccc1OC(=O)c1ccccc1 | 47.5 | 68.9 | – | 24.2 | 43.8
O=C(Oc1ccc(-c2ccc(F)cc2F)cc1C(=O)O)c1ccccc1 | 7.97 | 16.1 | – | – | –
CC(=O)Oc1ccc(-c2ccc(F)cc2F)cc1C(=O)Nc1ccccc1Cl | 11.7 | 41.4 | – | – | –
CC(=O)Oc1ccc(-c2ccc(F)cc2F)cc1C(=O)NCc1ccccc1 | 16.6 | 34.1 | – | – | –
CC(=O)Oc1ccc(-c2ccc(F)cc2F)cc1C(=O)Nc1cccc(C)c1 | 19 | 12.8 | – | – | –
Cc1ccccc1NC(=O)c1cc(-c2ccc(F)cc2F)ccc1OC(=O)c1ccccc1 | 20.8 | 21.4 | – | – | –
CC(=O)Oc1ccc(-c2ccc(F)cc2F)cc1C(=O)Nc1ccc(C)cc1 | 31 | 36.4 | – | – | –
CC(=O)Oc1ccc(-c2ccc(F)cc2F)cc1C(=O)NN1CCOCC1 | 28.5 | 0 | – | – | –
O=C(Oc1ccc(-c2ccc(F)cc2F)cc1C(=O)Nc1ccccc1)c1ccccc1 | 5.57 | 19.8 | – | – | –
CC(=O)Oc1ccc(-c2ccc(F)cc2F)cc1C(=O)NC1CCCCC1 | 15.6 | 0 | – | – | –
CNC(=O)c1cc(-c2ccc(F)cc2F)ccc1OC(C)=O | 29.9 | 48.8 | – | – | –
CC(=O)Oc1ccc(-c2ccc(F)cc2F)cc1C(=O)O | 0 | 13.7 | – | – | –
CCNC(=O)c1cc(-c2ccc(F)cc2F)ccc1OC(C)=O | 23.9 | 5.38 | – | – | –
CCN(CC)C(=O)c1cc(-c2ccc(F)cc2F)ccc1OC(=O)c1ccccc1 | 0 | 65.2 | – | 25.7 | –
